ChEMBL document CHEMBL1124054, “Synthesis and biological activity of ketomethylene-containing nonapeptide analogues of snake venom angiotensin converting enzyme inhibitors” (J Med Chem, 1988)
Non-standard residues stand in square brackets, D forms with d. Residues, ends and D or L forms follow the SMILES beside them. pGlu = O=C1CC[C@@H](C(=O)O)N1; Nle = CCCC[C@H](N)C(=O)O

Columns and labels:
[1] = target: T1, Angiotensin-converting enzyme (Rattus norvegicus, UniProt P47820); assay: Inhibition of Angiotensin I converting enzyme in normotensive rat; type: functional; settings: read-out: I50 (converted)
T1 sequence (P47820 whole entry): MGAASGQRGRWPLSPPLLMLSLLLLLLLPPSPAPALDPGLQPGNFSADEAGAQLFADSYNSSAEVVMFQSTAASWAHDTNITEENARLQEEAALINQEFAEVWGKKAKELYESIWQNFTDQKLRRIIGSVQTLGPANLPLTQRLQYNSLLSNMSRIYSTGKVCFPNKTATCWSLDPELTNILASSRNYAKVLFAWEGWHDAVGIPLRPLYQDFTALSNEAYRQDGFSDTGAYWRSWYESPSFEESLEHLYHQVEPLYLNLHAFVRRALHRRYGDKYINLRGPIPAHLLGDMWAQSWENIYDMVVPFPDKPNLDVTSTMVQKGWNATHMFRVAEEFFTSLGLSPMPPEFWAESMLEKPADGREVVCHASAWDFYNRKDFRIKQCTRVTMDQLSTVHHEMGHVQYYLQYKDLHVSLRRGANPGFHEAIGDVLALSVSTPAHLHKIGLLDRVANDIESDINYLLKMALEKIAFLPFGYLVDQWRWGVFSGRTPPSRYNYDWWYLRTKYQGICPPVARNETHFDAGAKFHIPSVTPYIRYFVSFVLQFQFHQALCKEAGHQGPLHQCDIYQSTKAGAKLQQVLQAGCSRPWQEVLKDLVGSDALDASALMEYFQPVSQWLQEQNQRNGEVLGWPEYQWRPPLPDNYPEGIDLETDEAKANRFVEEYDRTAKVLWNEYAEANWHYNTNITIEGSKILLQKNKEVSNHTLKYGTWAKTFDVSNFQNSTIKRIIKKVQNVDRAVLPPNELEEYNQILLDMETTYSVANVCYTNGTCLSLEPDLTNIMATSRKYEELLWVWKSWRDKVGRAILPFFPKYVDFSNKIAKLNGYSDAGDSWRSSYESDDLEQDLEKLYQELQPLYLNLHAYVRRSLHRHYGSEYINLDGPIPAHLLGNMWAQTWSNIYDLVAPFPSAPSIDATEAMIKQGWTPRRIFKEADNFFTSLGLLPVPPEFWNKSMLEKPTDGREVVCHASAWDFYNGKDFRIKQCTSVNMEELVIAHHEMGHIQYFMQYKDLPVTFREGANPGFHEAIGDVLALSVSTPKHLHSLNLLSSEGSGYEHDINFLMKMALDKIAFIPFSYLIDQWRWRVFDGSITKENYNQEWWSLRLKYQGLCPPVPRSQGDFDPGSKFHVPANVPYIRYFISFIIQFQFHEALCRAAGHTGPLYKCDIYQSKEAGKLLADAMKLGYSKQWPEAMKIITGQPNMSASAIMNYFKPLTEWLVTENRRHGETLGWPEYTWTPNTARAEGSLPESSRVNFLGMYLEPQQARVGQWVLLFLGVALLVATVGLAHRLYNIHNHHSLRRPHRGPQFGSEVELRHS

[2] = target: Angiotensin-converting enzyme (Oryctolagus cuniculus) (UniProt P12822); assay: Inhibition of Angiotensin I converting enzyme from rabbit lung; settings: read-out: I50
Rattus norvegicus [3] = assay: Inhibition of angiotensin I induced blood pressure in normotensive anesthetized rats at 100 ug/kg (i.v.) for 60 min; type: functional
Method in brief: (§1)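 Male Sprague-Dawley normotensive rats (290-540 g), pentobarbital-anesthetized (50 mg/kg ip), intubated. Jugular vein cannulated for iv dosing and carotid artery for blood pressure. Control pressor response to angiotensin I (175 ng/kg iv) taken after vehicle (1 mL/kg). Compound given iv in distilled water or 5% sodium bicarbonate. Angiotensin I challenge repeated at 1.5 to 75 min, rise in pressure compared with control.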

Rattus norvegicus [4] = assay: Inhibition of angiotensin I induced blood pressure in normotensive anesthetized rats at 3 ug/kg (i.v.) for 5 min; type: functional; method in brief: as §1
Rattus norvegicus [5] = assay: Inhibition of angiotensin I induced blood pressure in normotensive anesthetized rats at 100 ug/kg (i.v.) for 5 min; type: functional; method in brief: as §1
Rattus norvegicus [6] = assay: Inhibition of angiotensin I induced blood pressure in normotensive anesthetized rats at 100 ug/kg (i.v.) for 75 min; type: functional; method in brief: as §1
Rattus norvegicus [7] = assay: Inhibition of angiotensin I induced blood pressure in normotensive anesthetized rats at 30 ug/kg (i.v.) for 5 min; type: functional; method in brief: as §1
Rattus norvegicus [8] = assay: Inhibition of angiotensin I induced blood pressure in normotensive anesthetized rats at 30 ug/kg (i.v.) for 1.5 min; type: functional; method in brief: as §1
Rattus norvegicus [9] = assay: Inhibition of angiotensin I induced blood pressure in normotensive anesthetized rats at 30 ug/kg (i.v.) for 30 min; type: functional; method in brief: as §1
Rattus norvegicus [10] = assay: Inhibition of angiotensin I induced blood pressure in normotensive anesthetized rats at 30 ug/kg (i.v.) for 10 min; type: functional; method in brief: as §1
Rattus norvegicus [11] = assay: Inhibition of angiotensin I induced blood pressure in normotensive anesthetized rats at 100 ug/kg (i.v.) for 1.5 min; type: functional; method in brief: as §1
Rattus norvegicus [12] = assay: Inhibition of angiotensin I induced blood pressure in normotensive anesthetized rats at 100 ug/kg (i.v.) for 10 min; type: functional; method in brief: as §1
Rattus norvegicus [13] = assay: Inhibition of angiotensin I induced blood pressure in normotensive anesthetized rats at 3 ug/kg (i.v.) for 1.5 min; type: functional; method in brief: as §1
Rattus norvegicus [14] = assay: Inhibition of angiotensin I induced blood pressure in normotensive anesthetized rats at 3 ug/kg (i.v.) for 10 min; type: functional; method in brief: as §1
Rattus norvegicus [15] = assay: Inhibition of angiotensin I induced blood pressure in normotensive anesthetized rats at 100 ug/kg (i.v.) for 30 min; type: functional; method in brief: as §1

NCCCC[C@H](NC(=O)[C@@H]1CCC(=O)N1)C(=O)N[C@@H](Cc1ccccc1)C(=O)NCC(=O)N1CCC[C@H]1C(=O)O ([pGlu]KFGP-OH)
IC50 [1]: 179 nM

CC[C@H](C)[C@H](NC(=O)[C@H](CCC(N)=O)NC(=O)[C@@H]1CCCN1C(=O)CNC(=O)[C@@H]1CCCN1C(=O)[C@H](Cc1c[nH]c2ccccc12)NC(=O)[C@@H]1CCC(=O)N1)C(=O)N1CCC[C@H]1C(=O)N1CCC[C@H]1C(=O)O ([pGlu]WPGPQIPP-OH)
IC50 [2]: 1900 nM

C[C@H](NC(=O)[C@H](Cc1ccccc1)NC(=O)[C@H](CCCCN)NC(=O)[C@@H]1CCCN1C(=O)[C@H](CCCN=C(N)N)NC(=O)[C@@H]1CCCN1C(=O)[C@H](Cc1c[nH]c2ccccc12)NC(=O)[C@@H]1CCC(=O)N1)C(=O)N1CCC[C@H]1C(=O)O ([pGlu]WPRPKFAP-OH)
IC50 [2]: 50 nM

CC[C@H](C)[C@H](NC(=O)[C@H](CCC(N)=O)NC(=O)[C@@H]1CCCN1C(=O)[C@H](CCCN=C(N)N)NC(=O)[C@@H]1CCCN1C(=O)[C@H](Cc1ccc(O)cc1)NC(=O)[C@@H]1CCC(=O)N1)C(=O)N1CCC[C@H]1C(=O)N1CCC[C@H]1C(=O)O ([pGlu]YPRPQIPP-OH)
IC50 [2]: 2600 nM

CCCC[C@H](NC(=O)[C@@H]1CCC(=O)N1)C(=O)N[C@@H](Cc1ccccc1)C(=O)N[C@@H](C)C(=O)N1CCC[C@H]1C(=O)O ([pGlu][Nle]FAP-OH)
IC50 [1]: 359 nM

C[C@H](CS)C(=O)N1CCC[C@H]1C(=O)O [CAPTOPRIL]
Inhibition over time (Rattus norvegicus [3]): 1.8% | Inhibition over time (Rattus norvegicus [4]): 8.3% | Inhibition over time (Rattus norvegicus [5]): 83.5% | Inhibition over time (Rattus norvegicus [6]): 0% | Inhibition over time (Rattus norvegicus [7]): 60.5% | Inhibition over time (Rattus norvegicus [8]): 78.3% | Inhibition over time (Rattus norvegicus [9]): 0% | Inhibition over time (Rattus norvegicus [10]): 8.3% | Inhibition over time (Rattus norvegicus [11]): 71.5% | Inhibition over time (Rattus norvegicus [12]): 51.1% | Inhibition over time (Rattus norvegicus [13]): 18.7% | Inhibition over time (Rattus norvegicus [14]): 0% | Inhibition over time (Rattus norvegicus [15]): 27.3%

CC[C@H](C)[C@H](NC(=O)[C@H](CCC(N)=O)NC(=O)[C@@H]1CCCN1C(=O)[C@H](CCCNC(=N)N)NC(=O)[C@@H]1CCCN1C(=O)[C@H](Cc1c[nH]c2ccccc12)NC(=O)[C@@H]1CCC(=O)N1)C(=O)N1CCC[C@H]1C(=O)N1CCC[C@H]1C(=O)O [TEPROTIDE]
IC50 [2]: 1100 nM
